Source: ChEMBL document CHEMBL2380272, “Biological evaluation of bisbenzaldehydes against four Mycobacterium species” (Eur J Med Chem, 2013)
In brackets after ≈: the same amount, converted by molar mass.

Experiments:
[1] = test system: Mycobacterium tuberculosis; experiment: Antimycobacterial activity against Mycobacterium tuberculosis H37Rv infected in mouse J774.A1 cells at 1 MOI assessed as intracellular bacterial growth inhibition at 0.1 uM after 1 hr by luciferase reporter gene assay relative to control; type: functional; conditions: J774.A1, 1 h, read-out: GI
[2] = test system: Mycobacterium tuberculosis; experiment: Antimycobacterial activity against Mycobacterium tuberculosis H37Rv ATCC 27294 assessed as growth inhibition after 6 days by luciferase reporter gene assay; type: functional; conditions: H37Rv ATCC 27294, 144 h
Procedure, shortened: (§1)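 Mycobacteria carrying the pSMT1 luciferase reporter plasmid. Compounds came from 10 mM DMSO stocks and were serially diluted in 7H9 + 10% FCS. Thawed bacteria were filtered, recovered 1 h at 37 °C, then added at 50 000 RLU/mL. After 6 days of culture, light was read for 10 s after adding 1% n-decanal. Triplicates were run, and MIC50 was the concentration giving 50% growth inhibition.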

[3] = Potency index, ratio of MIC50 for Mycobacterium avium subsp. paratuberculosis ATCC 19698 to MIC50 for Mycobacterium bovis AN5; type: functional
[4] = test system: Mycobacterium tuberculosis; experiment: Antimycobacterial activity against Mycobacterium tuberculosis H37Rv infected in mouse J774.A1 cells at 1 MOI assessed as intracellular bacterial growth inhibition at 1 uM after 1 hr by luciferase reporter gene assay relative to control; type: functional; conditions: J774.A1, 1 h, read-out: GI
[5] = Toxicity in recombinant Salmonella typhimurium TA104 expressing luxabcd genes under transcriptional control of constitutive pr1 promoter assessed as concentration required to reduce cell viability measured every 5 mins for 4 hrs by vitotox assay in presence of S9 fraction; type: organism-based; conditions: salmonella enterica subsp. enterica serovar typhimurium; read-out: Activity
Procedure, shortened: (§2)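 Cytox strain TA104 pr1 (constitutive promoter driving lux), run alongside the genox strain. Grown in poor LB at 36 °C for 16 h, diluted 125-fold and shaken 1 h, then diluted 10-fold, with or without aroclor-rat S9. Luminescence read at 30 °C every 5 min over 4 h; a drop in light signal indicates reduced viability. Top concentration 10 µM.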

[6] = test system: Mycobacterium avium subsp. paratuberculosis; experiment: Antimycobacterial activity against Mycobacterium avium subsp. paratuberculosis ATCC 19698 assessed as growth inhibition after 6 days by luciferase reporter gene assay; type: functional; conditions: ATCC 19698, 144 h; procedure, shortened: as §1
[7] = test system: Mycobacterium tuberculosis; experiment: Antimycobacterial activity against Mycobacterium tuberculosis H37Rv ATCC 27294 assessed as growth inhibition at 1 uM after 6 days by luciferase reporter gene assay relative to control; type: functional; conditions: H37Rv ATCC 27294, 144 h, read-out: GI
Procedure, shortened: (§3)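 Luminescent M. tb H37Rv (hsp60-driven luciferase) in 7H9 + 10% FCS was seeded at 50 000 RLU/mL. Compounds were tested at 10, 1 and 0.1 µM from 10 mM DMSO stocks. After 6 days, luminescence was read with 1% n-decanal. Growth inhibition (%) was expressed against untreated culture, with triplicates.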

[8] = Antimycobacterial activity against Mycobacterium avium subsp. avium ATCC 15769 assessed as growth inhibition after 6 days by luciferase reporter gene assay; type: functional; conditions: ATCC 15769, 144 h; procedure, shortened: as §1
[9] = Cytotoxicity against human HepG2/C3A cells assessed as cell viability at 60 uM after 24 hrs by neutral red uptake assay relative to control; type: cell-based; conditions: read-out: Activity
Procedure, shortened: (§4)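 C3A cells grown in DMEM + 10% FCS, 40 000 cells/well, recovered overnight at 37 °C, 5% CO2. Exposed 24 h to serial dilutions in DMEM + 10% FCS from 18 mM DMSO stocks, DMSO limited to 1%. Neutral red added for 3 h, cells washed, dye extracted with ethanol/acetic acid (50%/1%), OD read at 540 nm with 620 nm reference. Viability expressed as % of untreated cells.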

[10] = Potency index, ratio of MIC50 for Mycobacterium avium subsp. avium ATCC 15769 to MIC50 for Mycobacterium bovis AN5; type: functional
[11] = test system: Salmonella typhimurium; experiment: Genotoxicity in recombinant Salmonella typhimurium TA104 expressing Vibrio fisheri luxabcd genes under transcriptional control of recN2-4 promoter assessed as concentration required to cause DNA damage measured every 5 mins for 4 hrs by vitotox assay in presence of S9 fraction; type: toxicity, organism-based; conditions: salmonella enterica subsp. enterica serovar typhimurium, s9, 4 h
Procedure, shortened: (§5)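 VITOTOX genox strain TA104 recN2-4 (recN promoter driving lux). Grown 16 h at 36 °C in poor LB, diluted 125-fold and shaken 1 h, then diluted 10-fold; rat aroclor S9 added for +S9 runs. Incubated at 30 °C with light read every 5 min for 4 h. Signal/noise = exposed over unexposed light. Highest concentration tested 10 µM.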

[12] = Cytotoxicity against human HepG2/C3A cells assessed as cell viability at 180 uM after 24 hrs by neutral red uptake assay relative to control; type: cell-based; conditions: read-out: Activity; procedure, shortened: as §4
[13] = test system: Mycobacterium ulcerans; experiment: Antimycobacterial activity against Mycobacterium ulcerans 1615 assessed as growth inhibition after 6 days by luciferase reporter gene assay; type: functional; conditions: Mycobacterium ulcerans, 1615, 144 h
Procedure, shortened: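 M. ulcerans 1615 carrying pSMT1 luciferase reporter plasmid, stock grown as surface pellicle on Sauton medium, cultured at 32 °C. Serial compound dilutions in 7H9 + 10% FCS from 10 mM DMSO stocks, tested in triplicate. Filtered bacteria added at 50 000 RLU/mL. After 6 days, wells collected and washed with PBS, 1% n-decanal in ethanol added, light read over 10 s. MIC50 = concentration giving 50% inhibition versus untreated.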

[14] = test system: Salmonella typhimurium; experiment: Toxicity in recombinant Salmonella typhimurium TA104 expressing luxabcd genes under transcriptional control of constitutive pr1 promoter assessed as concentration required to reduce cell viability measured every 5 mins for 4 hrs by vitotox assay in absence of S9 fraction; type: organism-based; conditions: salmonella enterica subsp. enterica serovar typhimurium; procedure, shortened: as §2
[15] = Cytotoxicity against human HepG2/C3A cells assessed as cell viability at 120 uM after 24 hrs by neutral red uptake assay relative to control; type: cell-based; conditions: read-out: Activity; procedure, shortened: as §4
[16] = Selectivity index, ratio of NI50 for human HepG2/C3A cells to MIC50 for Mycobacterium tuberculosis H37Rv ATCC 27294; type: functional
[17] = test system: Mycobacterium tuberculosis; experiment: Antimycobacterial activity against Mycobacterium tuberculosis H37Rv ATCC 27294 assessed as growth inhibition at 10 uM after 6 days by luciferase reporter gene assay relative to control; type: functional; conditions: H37Rv ATCC 27294, 144 h, read-out: GI; procedure, shortened: as §3
[18] = test system: Salmonella typhimurium; experiment: Genotoxicity in recombinant Salmonella typhimurium TA104 expressing Vibrio fisheri luxabcd genes under transcriptional control of recN2-4 promoter assessed as concentration required to cause DNA damage measured every 5 mins for 4 hrs by vitotox assay in absence of S9 fraction; type: toxicity, organism-based; conditions: salmonella enterica subsp. enterica serovar typhimurium; procedure, shortened: as §5
[19] = test system: Mycobacterium tuberculosis; experiment: Antimycobacterial activity against Mycobacterium tuberculosis H37Rv ATCC 27294 assessed as growth inhibition at 0.1 uM after 6 days by luciferase reporter gene assay relative to control; type: functional; conditions: H37Rv ATCC 27294, 144 h, read-out: GI; procedure, shortened: as §3
[20] = test system: Mycobacterium tuberculosis; experiment: Antimycobacterial activity against Mycobacterium tuberculosis H37Rv infected in mouse J774.A1 cells at 1 MOI assessed as intracellular bacterial growth inhibition at 10 uM after 1 hr by luciferase reporter gene assay relative to control; type: functional; conditions: J774.A1, 1 h, read-out: GI

Structure (SMILES)	intracellular bacterial growth inhibition at 0.1 µM [1] [%]	MIC50 [2] [µM]	Ratio [3]	percent inhibition of intracellular bacterial growth at 1 µM [4] [%]	MCC at 4 h [5] [µM]	MIC50 [6] [µM]	inhibition of growth at 1 µM [7] [%]	MIC50 [8] [µM]	viability at 24 h, 60 µM [9] [%]	Ratio [10]	Activity [11] [µM]	viability at 24 h, 180 µM [12] [%]	MIC50 [13] [µM]	Activity [14] [µM]	viability at 24 h, 120 µM [15] [%]	Selectivity Index [16]	inhibition of growth at 10 µM [17] [%]	Activity [18] [µM]	inhibition of growth at 0.1 µM [19] [%]	intracellular bacterial growth inhibition at 10 µM [20] [%]
O=Cc1ccc(OCCCCCCCCCCCOc2ccc(C=O)cc2)cc1	5.2	0.64 (≈ 0.254 µg/mL)	5	48.2	> 10	4.23 (≈ 1.68 µg/mL)	73	4.96 (≈ 1.97 µg/mL)	93.3	5	> 10	75.4	9.82 (≈ 3.89 µg/mL)	> 10	94.1	>281.3	100	> 10	25	69.4
O=Cc1ccc(OCCCCCCCOc2ccc(C=O)cc2)cc1	-1.2	0.85 (≈ 0.289 µg/mL)	5	43.3	> 10	5.05 (≈ 1.72 µg/mL)	62	5.12 (≈ 1.74 µg/mL)	100	5	> 10	53.4	> 10	> 10	78.9	>211.8	99	> 10	13	55
O=Cc1ccc(OCCCCCCCCCOc2ccc(C=O)cc2)cc1	-0.5	0.95 (≈ 0.35 µg/mL)	5	45.7	> 10	5.95 (≈ 2.19 µg/mL)	59	5.32 (≈ 1.96 µg/mL)	100	5	> 10	75.7	> 10	> 10	93	>189.5	98	> 10	11	62.1
O=Cc1ccc(OCCCCCCOc2ccc(C=O)cc2)cc1	3.2	0.83 (≈ 0.271 µg/mL)	5	46.6	> 10	6.56 (≈ 2.14 µg/mL)	65	6.18 (≈ 2.02 µg/mL)	93.4	5	> 10	59.3	> 10	> 10	85.9	>216.9	99	> 10	15	52.6
O=Cc1ccc(OCCCOc2ccc(C=O)cc2)cc1	-1.2	2.65 (≈ 0.753 µg/mL)		29.9	> 10	> 10	35	> 10	94.9		> 10	77.4	> 10	> 10	94.8	>67.9	84	> 10	< 10	42
